16 compounds from ChEMBL document CHEMBL1221229, “Phloroglucinol glycosides from the fresh fruits of Eucalyptus maideni” (J Nat Prod, 2010) can be followed below.

SMILES strings stand for the structures. The source made the active and inactive calls. The calls are words filed in the database; no cut-off is given here.

Data set [1] can be described thus: Cytotoxicity against african green monkey Vero cells after 3 days by MTT assay. Type of data set: cell-based. Conditions: chlorocebus sabaeus, read-out: MNCC. In a few lines:
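Confluent Vero monolayers in 96-well plates were exposed in triplicate to serial sample dilutions in DMEM with 2% FBS (pH 7.2) for 3 days. MTT (5 mg/mL in PBS) was added for 4 h, and formazan was dissolved in DMSO with OD read at 540/630 nm. The value is the maximal concentration without cytotoxic effect relative to medium control.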
A general note: Tetrazolium dyes change colour on reduction, which living cells bring about.

In the next data set the test system is Human alphaherpesvirus 1. In words: Antiviral activity against HSV1 infected african green monkey Vero cells assessed as reduction of plaque formation after 3 days by using crystal violet stain. Type of data set: functional, organism-based. Summed up: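 Vero cells in 24-well plates, grown 24 h, then infected with 30 PFU HSV-1 alongside serial sample dilutions in DMEM with 2% FBS (pH 7.2, NaHCO3/Hepes). The wells were overlaid with 1% methylcellulose medium and incubated 3 days. Monolayers were formalin-fixed and crystal violet-stained, and plaques counted by microscope. The 100% plaque-reducing concentration was read from graphic plots. Aciclovir was the positive control.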

`O=c1cc(-c2cc(O)c(O)c(O[C@@H]3O[C@H](CO)[C@@H](O)[C@H](O)[C@H]3O)c2)oc2cc(O)cc(O)c12`: the MNTC at 72 h in data set [1] stood at 430 µM. The inhibition entry in the data set on Human alphaherpesvirus 1 is “inactive”.
With `O=c1cc(-c2ccc(O)c(O[C@@H]3O[C@H](CO)[C@@H](O)[C@H](O)[C@H]3O)c2)oc2cc(O)cc(O)c12`, the MNTC at 72 h in data set [1] turned out to be 450 µM. For the same compound, the inhibition entry with Human alphaherpesvirus 1 is “inactive”.
Regarding `COc1c(O)cc2c(=O)oc3c(O[C@@H]4O[C@@H](C)[C@H](O)[C@@H](O)[C@H]4O)c(O)cc4c(=O)oc1c2c34`, the MNTC at 72 h in data set [1] was determined as 430 µM. Besides, the inhibition result in the data set on Human alphaherpesvirus 1 is “inactive”.
Turning to `O=C[C@H](O)[C@@H](O)[C@H](O)[C@H](O)COC(=O)c1cc(O)c(O)c(O)c1`, in data set [1], the MNTC at 72 h came to 9 µM. The inhibition entry with Human alphaherpesvirus 1 was “inactive”.
For the compound `O=c1c(O[C@@H]2O[C@H](CO)[C@@H](O)[C@H](O)[C@H]2O[C@@H]2OC[C@@H](O)[C@H](O)[C@H]2O)c(-c2ccc(O)c(O)c2)oc2cc(O)cc(O)c12`, the MNTC at 72 h in data set [1] amounted to 370 µM. Besides, the inhibition result in the data set with Human alphaherpesvirus 1 was “inactive”.
`CC(C)(O)[C@H]1CC=C(C(=O)OC[C@H]2O[C@@H](OC(=O)[C@H]3CC[C@H](C(C)(C)O)CC3)[C@H](O)[C@@H](O)[C@@H]2O)CC1`: the inhibition result in the data set on Human alphaherpesvirus 1 is “inactive”.
Regarding `CC(C)(O)[C@H]1CC=C(C(=O)OC[C@H]2O[C@@H](Oc3c(O)cc(C(=O)O)cc3O)[C@H](O)[C@@H](O)[C@@H]2O)CC1`, the inhibition result with Human alphaherpesvirus 1 was “inactive”.
With `CC(C)(O)[C@H]1CC=C(C(=O)OC[C@H]2O[C@@H](Oc3cc(C(=O)O)cc(O)c3O)[C@H](O)[C@@H](O)[C@@H]2O)CC1`, the inhibition result in the data set on Human alphaherpesvirus 1 was “inactive”.
With `COc1cc([C@@H]2c3cc(O)c(OC)cc3C[C@H](CO)[C@H]2CO[C@@H]2O[C@H](CO)[C@@H](O)[C@H](O)[C@H]2O)ccc1O`, in the data set with Human alphaherpesvirus 1, the inhibition result was “inactive”.
Consider `CC(C)(O)C1CC=C(C(=O)O)CC1` (racemic), for which the MNTC at 72 h in data set [1] is above 1090 µM. Moreover, the inhibition result in the data set on Human alphaherpesvirus 1 was “inactive”.
Regarding `O=C(O)c1cc(O)c(O)c(O)c1` [GALLIC ACID], in data set [1], the MNTC at 72 h was found to be 590 µM. For the same compound, in the data set with Human alphaherpesvirus 1, the inhibition result is “inactive”.
Turning to `O=c1c(O[C@@H]2O[C@H](CO)[C@@H](O)[C@H](O)[C@H]2O)c(-c2ccc(O)c(O)c2)oc2cc(O)cc(O)c12` [ISOQUERCETIN], the MNTC at 72 h in data set [1] is 430 µM. Further, the inhibition result in the data set with Human alphaherpesvirus 1 is “inactive”.
For `O=c1cc(-c2ccc(O)c(O)c2)oc2cc(O)cc(O)c12` [LUTEOLIN] the same measures were 700 µM and “inactive”.
Take `O=c1c(O)c(-c2cc(O)c(O)c(O)c2)oc2cc(O)cc(O)c12` [MYRICETIN]: the MNTC at 72 h in data set [1] is 310 µM. Further, in the data set with Human alphaherpesvirus 1, the TIC was determined as 0.31 mM.
For `O=c1c(O)c(-c2ccc(O)c(O)c2)oc2cc(O)cc(O)c12` [QUERCETIN], the MNTC at 72 h in data set [1] was below 20 µM. The TIC with Human alphaherpesvirus 1 is given as 0.33 mM.
Take `O=c1cc(-c2cc(O)c(O)c(O)c2)oc2cc(O)cc(O)c12` [TRICETIN]: in data set [1], the MNTC at 72 h is 40 µM. The inhibition result in the data set with Human alphaherpesvirus 1 is “inactive”.
